In ChEMBL document CHEMBL1806443, “Novel imidazo[4,5-b]pyridine and triaza-benzo[c]fluorene derivatives: synthesis, antiproliferative activity and DNA binding studies” (Eur J Med Chem, 2011) one finds Activity, IC50 and ΔTm data, which are given here for 1 compound.

The structures appear in SMILES notation.

In assay [1] the test system is SW-620. As to the kind of experiment: Cell cycle arrest in human SW620 cells assessed as accumulation at G1 phase at 1 uM after 24 hrs by propidium iodide staining based flow cytometeric analysis (reference value: 29.3 +/- 1.5%). The class given is functional. (A flow cytometer gives signals particle by particle.)
Assay [2] relates to MIA PaCa-2. As to the kind of experiment: Cell cycle arrest in human MIAPaCa2 cells assessed as accumulation at G2/M phase at 1 uM after 48 hrs by propidium iodide staining based flow cytometeric analysis (reference value: 14.3 +/- 1.8%). Format: functional.
Assay [3] relates to MIA PaCa-2. As to the kind of experiment: Cell cycle arrest in human MIAPaCa2 cells assessed as accumulation at S phase at 5 uM after 24 hrs by propidium iodide staining based flow cytometeric analysis (reference value: 29.2 +/- 4.2%). Format: functional.
Assay [4] concerns MIA PaCa-2. As to the kind of experiment: Cell cycle arrest in human MIAPaCa2 cells assessed as accumulation at subG1 phase at 1 uM after 48 hrs by propidium iodide staining based flow cytometeric analysis (reference value: 46.8 +/- 0.7%). The class given is functional.
Assay [5] relates to HEp-2. Briefly: Antiproliferative activity against human Hep2 cells after 72 hrs by MTT assay. The class given is functional, cell-based. As to conditions: Homo sapiens, HEp-2, 72 h. The gist of the method: (§1)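 Monolayer cells in DMEM with 10% FBS, 2 mM L-glutamine, penicillin and streptomycin at 37 °C, 5% CO2. Seeded at 3000-6000 cells/well by doubling time on day 0. Five 10-fold dilutions (0.01–100 µM) were added and incubated 72 h. MTT read-out, converted to percentage growth. IC50 by linear regression between bracketing concentrations. Quadruplicate points, three independent experiments, ANOVA/Tukey p<0.05.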
For orientation: Tetrazolium dyes change colour on reduction, which living cells bring about.

For assay [6], the system named is SK-BR-3. Briefly: Antiproliferative activity against human SKBR3 cells after 72 hrs by MTT assay. Format: functional, cell-based. As to conditions: Homo sapiens, SK-BR-3, 72 h. The gist of the method: as §1
Assay [7] relates to Nucleic Acid. Briefly: Binding affinity to calf thymus DNA assessed as change in melting temperature at compound to polynucleotide ratio of 0.2 by UV-VIS spectroscopic analysis. The class given is nucleic-acid assay. Conditions: Bos taurus. The gist of the method:
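ct-DNA alone or with compound at set r = [compound]/[polynucleotide], in cacodylate buffer pH 7.0, I = 0.05 mol dm^-3. Absorbance at 260 nm followed against temperature, ligand absorbance subtracted, curves normalized. Tm is the transition midpoint, from the first-derivative maximum or by tangent method. ΔTm = Tm(complex) − Tm(free DNA), mean of ≥2 runs, error ±0.5 °C.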

What is called IC50 is the midpoint of a concentration-inhibition curve. Read a high IC50 as weaker potency in that assay. As a reminder, the ΔTm is the shift of the melting midpoint relative to a reference. Turning to `Cl.c1cnc2nc3ccc4ccc(C5=NCCN5)cc4n3c2c1`, the Activity in assay [1] was 54.3%; in assay [2], 23%; in assay [3] it was 59.3%; in assay [4], 33.8%. The IC50 in assay [5] was found to be 270 nM; in assay [6], 2200 nM. Besides, in assay [7], the shift in melting temperature (ΔTm) amounted to 5.1 °C.
